Results published in ChEMBL document CHEMBL4118197, “The discovery and preclinical evaluation of BMS-707035, a potent HIV-1 integrase strand transfer inhibitor” (Bioorg Med Chem Lett, 2018).

Assays:
[1] = target: Human immunodeficiency virus type 1 integrase (Human immunodeficiency virus 1, UniProt Q7ZJM1); experiment: Inhibition of HIV1 integrase strand transfer activity
[2] = Aqueous solubility of the compound; assay type: physicochemical
In short: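 Aqueous solubility measured at pH 2.3, 6.1, 7.3 and 8.5, in µg/mL.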

[3] = Clearance in Sprague-Dawley rat at 1 mg/kg, iv after 4 hrs; assay type: ADME, organism-based; details: in vivo
In short: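 Male Sprague-Dawley rats given 1 mpk IV in PEG400/ethanol (90:10); blood sampled at 5 and 30 min and 1, 2 and 4 h post-dose; clearance from plasma profile.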

Human immunodeficiency virus type 1 integrase, sequence (Q7ZJM1 whole entry): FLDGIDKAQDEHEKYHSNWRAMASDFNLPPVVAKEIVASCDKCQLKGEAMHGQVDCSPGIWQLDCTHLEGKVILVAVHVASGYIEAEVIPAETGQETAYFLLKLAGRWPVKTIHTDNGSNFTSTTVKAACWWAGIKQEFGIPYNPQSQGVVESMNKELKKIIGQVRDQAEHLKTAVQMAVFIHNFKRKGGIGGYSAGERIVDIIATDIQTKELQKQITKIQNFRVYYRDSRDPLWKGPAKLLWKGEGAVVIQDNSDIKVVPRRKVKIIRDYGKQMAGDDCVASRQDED

Row | Structure (SMILES) | IC50 [1] | solubility [2] | clearance [3]
1 | O=C(NCc1ccc(F)cc1S(=O)(=O)N1CCOCC1)c1nc2n(c(=O)c1O)CCCC21CCCC1 | 11 nM | ≤ 5 µg/mL | 
2 | CS(=O)(=O)c1cc(F)ccc1CNC(=O)c1nc2n(c(=O)c1O)CCCC21CCCC1 | 4 nM | ≤ 5 µg/mL | 46 mL/min/kg
3 | Cc1cc(F)ccc1CNC(=O)c1nc2n(c(=O)c1O)CCOC2(C)C | 2 nM |  | 
4 | CC1(C)OCCn2c1nc(C(=O)NCc1ccc(F)cc1N1CCOCC1)c(O)c2=O | 5 nM |  | 29 mL/min/kg
5 | CC1(C)OCCn2c1nc(C(=O)NCc1ccc(F)cc1Cl)c(O)c2=O | 10 nM |  | 
6 | Cc1cc(CNC(=O)c2nc3n(c(=O)c2O)CCCC32CCCC2)ccc1F | 2 nM | ≤ 5 µg/mL | 17 mL/min/kg
7 | CC1(C)OCCn2c1nc(C(=O)NCc1ccc(F)cc1S(C)(=O)=O)c(O)c2=O | 6 nM |  | 6.9 mL/min/kg
8 | O=C(NCc1ccc(F)cc1N1CCCCS1(=O)=O)c1nc2n(c(=O)c1O)CCCC21CCCC1 | 5 nM | ≤ 5 µg/mL | 
